Data published in ChEMBL document CHEMBL1158957, “Scopadulciol, an inhibitor of gastric H+, K(+)-ATPase from Scoparia dulcis, and its structure-activity relationships” (J Nat Prod, 1991).
Several values for one entry are separate records, joined by “and”; a condition that tells them apart may be missing. Identical values can stand only once.

How the values were obtained:
Sus scrofa [1] = organism: Sus scrofa; experiment: Inhibition of H+/K+ ATPase in pig stomach at 1 uM; format: tissue-based
In short: (§1)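 Enzyme from hog fundic mucosa: vesicles were isolated by differential and sucrose/Ficoll gradient centrifugation, lyophilized, resuspended in water, kept at -80° and used within 2–3 weeks. The 1 ml assay held 10 µg vesicle protein, 3 mM MgSO₄, 3 mM ATP and 40 mM Tris/HCl pH 7.4, ±15 mM KCl. Inorganic phosphate was the read-out, and H⁺,K⁺-ATPase activity was taken as the K⁺-dependent difference.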

Sus scrofa [2] = organism: Sus scrofa; experiment: Inhibition of H+/K+ ATPase in pig stomach at 10 uM; format: tissue-based; in short: as §1
Sus scrofa [3] = organism: Sus scrofa; experiment: Inhibition of H+/K+ ATPase in pig stomach at 100 uM; format: tissue-based; in short: as §1
[4] = Inhibition of H+/K+ ATPase in pig stomach; format: tissue-based, Sus scrofa; in short: as §1

SMILES | inhibition (Sus scrofa [1]) | inhibition (Sus scrofa [2]) | inhibition (Sus scrofa [3]) | IC50 [4] [µM]
COC(=O)[C@]1(C)CCC[C@@]2(C)[C@H]1[C@H](O)C[C@H]1C[C@H](O)[C@@]3(C)CC[C@]12C3 | -2% | 5% | 22% | –
C[C@]12CC[C@]3(C1)[C@@H](C[C@@H](O)[C@H]1[C@](C)(C(=O)O)CCC[C@@]13C)C[C@@H]2O | – | – | 8% | –
C[C@]12CC[C@]3(C1)[C@@H](C[C@@H](O)[C@H]1[C@](C)(CO)CCC[C@@]13C)C[C@H]2O | – | -3% | 7% | –
CC(=O)O[C@H]1C[C@@H]2C[C@@H](O)[C@H]3[C@](C)(C(=O)O)CCC[C@]3(C)[C@]23CC[C@@]1(C)C3 | 2% | 13% | 21% | –
CC(=O)OC[C@]1(C)CCC[C@@]2(C)[C@H]1[C@H](OC(C)=O)C[C@H]1C[C@H](OC(C)=O)[C@@]3(C)CC[C@]12C3 | 13% | 18% | 57% | –
COC(=O)[C@]1(C)CCC[C@@]2(C)[C@H]1[C@H](OC(=O)c1ccccc1)C[C@H]1C[C@@H](OC(C)=O)[C@@]3(C)CC[C@]12C3 | 35% | 58% | 61% | 3
COC(=O)[C@]1(C)CCC[C@@]2(C)[C@H]1[C@H](O)C[C@H]1CC(=O)[C@@]3(C)CC[C@]12C3 | -5% | 4% | 52% | –
CC(=O)O[C@@H]1C[C@H]2CC(=O)[C@@]3(C)CC[C@@]2(C3)[C@@]2(C)CCC[C@@](C)(C(=O)O)[C@H]12 | 1% | 7% | 33% | –
C[C@]12CC[C@]3(C1)[C@@H](C[C@@H](O)[C@H]1[C@](C)(CO)CCC[C@@]13C)C[C@@H]2O | – | – | 24% | –
C[C@]12CC[C@]3(C1)[C@@H](CC(=O)[C@H]1[C@](C)(C(=O)O)CCC[C@@]13C)CC2=O | -1% | 1% | 12% | –
COC(=O)[C@]1(C)CCC[C@@]2(C)[C@H]1[C@H](OC(=O)c1ccccc1)C[C@H]1C[C@H](OC(C)=O)[C@@]3(C)CC[C@]12C3 | 49% | 61% | 62% | –
CC(=O)OC[C@]1(C)CCC[C@@]2(C)[C@H]1[C@H](O)C[C@H]1C[C@@H](OC(C)=O)[C@@]3(C)CC[C@]12C3 | -2% | 33% | 62% | –
CC(=O)OC[C@]1(C)CCC[C@@]2(C)[C@H]1[C@H](O)C[C@H]1C[C@H](OC(C)=O)[C@@]3(C)CC[C@]12C3 | 5% | 40% | 79% | –

The remaining lines, values ahead:

inhibition (Sus scrofa [1]) | inhibition (Sus scrofa [2]) | inhibition (Sus scrofa [3]) | IC50 [4] [µM] | SMILES
7% and -0% | 21% and 14% | 62% and 64% | – | C[C@]12CC[C@]3(C1)[C@H](CC2=O)C[C@@H](OC(=O)c1ccccc1)[C@H]1[C@](C)(C(=O)O)CCC[C@@]13C
10% | 64% | 68% | – | COC(=O)[C@]1(C)CCC[C@@]2(C)[C@H]1[C@H](OC(=O)c1ccccc1)C[C@H]1C[C@H](O)[C@@]3(C)CC[C@]12C3
40% | 71% | 72% | – | CC(=O)OC[C@]1(C)CCC[C@@]2(C)[C@H]1[C@H](OC(=O)c1ccccc1)C[C@H]1CC(=O)[C@@]3(C)CC[C@]12C3
3% | 21% | 94% | – | CC(=O)O[C@H]1C[C@@H]2C[C@@H](OC(=O)c3ccccc3)[C@H]3[C@](C)(C(=O)O)CCC[C@]3(C)[C@]23CC[C@@]1(C)C3
-4% | 3% | 30% | – | C[C@]12CC[C@]3(C1)[C@H](C[C@H]2O)C[C@@H](OC(=O)c1ccccc1)[C@H]1[C@](C)(C(=O)O)CCC[C@@]13C
24% | 67% | 75% | – | COC(=O)[C@]1(C)CCC[C@@]2(C)[C@H]1[C@H](OC(=O)c1ccccc1)C[C@H]1C/C(=N\O)[C@@]3(C)CC[C@]12C3
1% | 12% | 72% | – | C[C@]12CC[C@]3(C1)[C@@H](C[C@@H](OC(=O)c1ccccc1)[C@H]1[C@](C)(C(=O)O)CCC[C@@]13C)C[C@@H]2O
– | – | 24% | – | C[C@]12CC[C@]3(C1)[C@H](CC2=O)C[C@@H](OC(=O)c1ccccc1)[C@H]1[C@@](CO)(C(=O)O)CCC[C@@]13C
36% | 74% | 81% | 3 | COC(=O)[C@]1(C)CCC[C@@]2(C)[C@H]1[C@H](OC(=O)c1ccccc1)C[C@H]1CC(=O)[C@@]3(C)CC[C@]12C3
7% | 38% | 98% | – | CC(=O)O[C@@H]1C[C@@H]2C[C@@H](OC(=O)c3ccccc3)[C@H]3[C@](C)(C(=O)O)CCC[C@]3(C)[C@]23CC[C@@]1(C)C3
11% | 26% | 80% | – | C[C@]12CC[C@]3(C1)[C@H](C/C2=N\O)C[C@@H](OC(=O)c1ccccc1)[C@H]1[C@](C)(C(=O)O)CCC[C@@]13C
-1% | 21% | 45% | – | C[C@@]12CC[C@]3(C1)[C@H](CC2=O)C[C@@H](OC(=O)c1ccccc1)[C@H]1[C@](C)(CO)CCC[C@@]13C
12% | 59% | 64% | – | COC(=O)[C@]1(C)CCC[C@@]2(C)[C@H]1[C@H](OC(=O)c1ccccc1)C[C@H]1C[C@@H](O)[C@@]3(C)CC[C@]12C3
